From EPA's CvTdb concentration-time database

What was measured:
Mouse [1] = assay: concentration in plasma after dosing; settings: dosed: 2,4-Dichlorophenoxyacetic acid, 1.0 mg/kg, iv, Male, B6C3F1
Mouse [2] = assay: concentration in plasma after dosing; settings: dosed: 2,4-Dichlorophenoxyacetic acid, 2.0 mg/kg, oral, Male, B6C3F1
Rat [3] = assay: concentration in plasma after dosing; settings: 4 h; dosed: 2-Hydroxy-4-methoxybenzophenone; 500 mg/kg; oral; Male; F344
Rat [4] = assay: concentration in plasma after dosing; settings: dosed: 2-Hydroxy-4-methoxybenzophenone, 500 mg/kg, oral, Male, F344
Rat [5] = assay: concentration in plasma after dosing; settings: dosed: 2-Hydroxy-4-methoxybenzophenone, 100 mg/kg, oral, Female, F344
Mouse [6] = assay: concentration in plasma after dosing; settings: 0.25 h; dosed: 2-Hydroxy-4-methoxybenzophenone; 50 mg/kg; iv; Female; B6C3F1
Mouse [7] = assay: concentration in plasma after dosing; settings: 10 min; dosed: 2-Hydroxy-4-methoxybenzophenone; 250 mg/kg; oral; Female; B6C3F1
Mouse [8] = assay: concentration in plasma after dosing; settings: 0.25 h; dosed: 2-Hydroxy-4-methoxybenzophenone; 250 mg/kg; oral; Male; B6C3F1
Rat [9] = assay: concentration in plasma after dosing; settings: dosed: Methyleugenol, 37 mg/kg, oral, Male, F344/N
Rat [10] = assay: concentration in plasma after dosing; settings: dosed: Methyleugenol, 37 mg/kg, oral, Female, F344/N
Rat [11] = assay: concentration in plasma after dosing; settings: dosed: Methyleugenol, 37 mg/kg, iv, Male, F344
Rat [12] = assay: concentration in plasma after dosing; settings: 20 min; dosed: Methyleugenol; 37 mg/kg; oral; Male; F344/N
Rat [13] = assay: concentration in plasma after dosing; settings: dosed: Methyleugenol, 37 mg/kg, oral, Male, F344/N; remark: listed apart in the source
Rat [14] = assay: concentration in brain after dosing; settings: 6 h; dosed: Perfluorohexane-1-sulphonic acid – potassium salt; 16 mg/kg; oral; Female; Harlan Sprague Dawley
Rat [15] = assay: concentration in liver after dosing; settings: 24 h; dosed: Perfluorohexane-1-sulphonic acid – potassium salt; 16 mg/kg; oral; Female; Harlan Sprague Dawley
Rat [16] = assay: concentration in kidney after dosing; settings: 192 h; dosed: Perfluorohexane-1-sulphonic acid – potassium salt; 16 mg/kg; oral; Female; Harlan Sprague Dawley
Rat [17] = assay: concentration in kidney after dosing; settings: 96 h; dosed: Perfluorohexane-1-sulphonic acid – potassium salt; 16 mg/kg; oral; Female; Harlan Sprague Dawley
Rat [18] = assay: concentration in plasma after dosing; settings: 0.25 h; dosed: Primidone; 30 mg/kg; oral; Male; F344
Rat [19] = assay: concentration in plasma after dosing; settings: 0.25 h; dosed: Primidone; 30 mg/kg; oral; Male; F344; remark: listed apart in the source
Rat [20] = assay: concentration in plasma after dosing; settings: 3 h; dosed: Primidone; 130 mg/kg; oral; Female; F344
Rat [21] = assay: concentration in plasma after dosing; settings: 22 h; dosed: Primidone; 130 mg/kg; oral; Female; F344
Rat [22] = assay: concentration in plasma after dosing; settings: dosed: Pyridine, 25 mg/kg, oral, Male, F344
Rat [23] = assay: concentration in plasma after dosing; settings: 40 h; dosed: Pyridine; 100 mg/kg; oral; Male; F344
Rat [24] = assay: concentration in plasma after dosing; settings: 2 min; dosed: Pyridine; 10 mg/kg; oral; Male; F344
Rat [25] = assay: concentration in plasma after dosing; settings: 5 min; dosed: Pyridine; 10 mg/kg; iv; Male; F344
Rat [26] = assay: concentration in plasma after dosing; settings: 1.5 h; dosed: alpha-Thujone; 50 mg/kg; oral; Female; Harlan Sprague Dawley
Rat [27] = assay: concentration in plasma after dosing; settings: 12 h; dosed: alpha-Thujone; 50 mg/kg; oral; Female; Harlan Sprague Dawley
Rat [28] = assay: concentration in plasma after dosing; settings: 2 min; dosed: alpha-Thujone; 50 mg/kg; oral; Male; Harlan Sprague Dawley
Rat [29] = assay: concentration in plasma after dosing; settings: 5 min; dosed: alpha-Thujone; 25 mg/kg; oral; Male; Harlan Sprague Dawley
Rat [30] = assay: concentration in brain after dosing; settings: 0.5 h; dosed: alpha-Thujone; 50 mg/kg; oral; Female; Harlan Sprague Dawley
human = assay: concentration in blood after dosing; negative times count back from the end of exposure; settings: dosed: trichloroethylene, 100 ppm, inhalation, duration: 6 hr, female
How it was run: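 Data points giving concentration or amount against time came from published in vivo toxicokinetic studies and from two structured collections. PubMed searching, classifier screening and manual review located the studies. Most points were digitised from plot screenshots using WebPlotDigitizer, the rest were copied from tables, and all keep their reported units.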

`O=C(O)COc1ccc(Cl)cc1Cl` [2,4-Dichlorophenoxyacetic acid] was tested, and the concentration in plasma (Mouse [1]; 2.5 min) was 7760 ng/mL, the concentration in plasma (Mouse [1]; 5 min) was 6530 ng/mL and the concentration in plasma (Mouse [1]; 10 min) was 9300 ng/mL. The concentration in plasma (Mouse [1]; 0.25 h) was 7400 ng/mL, the concentration in plasma (Mouse [1]; 0.5 h) was 5390 ng/mL and the concentration in plasma (Mouse [1]; 1 h) was 5370 ng/mL. It also gave a concentration in plasma (Mouse [1]; 2 h) of 1290 ng/mL, a concentration in plasma (Mouse [1]; 2.5 h) of 211 ng/mL and a concentration in plasma (Mouse [1]; 3 h) of 248 ng/mL. The concentration in plasma (Mouse [2]; 2.5 min) was 2790 ng/mL, the concentration in plasma (Mouse [2]; 10 min) was 4900 ng/mL and the concentration in plasma (Mouse [2]; 0.25 h) was 3740 ng/mL. The concentration in plasma (Mouse [2]; 0.5 h) was 8570 ng/mL, the concentration in plasma (Mouse [2]; 2 h) was 2400 ng/mL and the concentration in plasma (Mouse [2]; 3 h) was 929 ng/mL.
For `O=C(c1ccccc1)c1ccc(O)cc1O` [2,4-Dihydroxybenzophenone], the concentration in plasma (Rat [3]) was 181 ng/mL, the concentration in plasma (Rat [4]; 10 min) was 78.6 ng/mL and the concentration in plasma (Rat [4]; 10 h) was 107 ng/mL. For the same molecule, the concentration in plasma (Rat [5]; 0.25 h) was 123 ng/mL, the concentration in plasma (Rat [5]; 4 h) was 77.4 ng/mL and the concentration in plasma (Mouse [6]) was 1260 ng/mL. It also gave a concentration in plasma (Mouse [7]) of 2990 ng/mL and a concentration in plasma (Mouse [8]) of 1130 ng/mL.
`C=CCc1ccc(OC)c(OC)c1` [Methyleugenol] was tested, and the concentration in plasma (Rat [9]; 1.5 h) was 23.6 ng/mL, the concentration in plasma (Rat [9]; 6 h) was 8 ng/mL and the concentration in plasma (Rat [10]; 2 min) was 13.3 ng/mL. For the same molecule, the concentration in plasma (Rat [10]; 2 h) was 25.2 ng/mL, the concentration in plasma (Rat [11]; 5 min) was 29200 ng/mL and the concentration in plasma (Rat [11]; 3 h) was 263 ng/mL. The concentration in plasma (Rat [12]) was 246 ng/mL, the concentration in plasma (Rat [13]; 0.5 h) was 44.9 ng/mL and the concentration in plasma (Rat [13]; 4 h) was 12.7 ng/mL.
With `O=S(=O)([O-])C(F)(F)C(F)(F)C(F)(F)C(F)(F)C(F)(F)C(F)(F)F.[K+]` [Perfluorohexane-1-sulphonic acid – potassium salt] the concentration in brain (Rat [14]) was 1090 ng/g, the concentration in liver (Rat [15]) was 25700 ng/g and the concentration in kidney (Rat [16]) was 1560 ng/g. It also gave a concentration in kidney (Rat [17]) of 5570 ng/g.
`CCC1(c2ccccc2)C(=O)NCNC1=O` [Primidone] was tested, and the concentration in plasma (Rat [18]) was 6800 ng/mL, the concentration in plasma (Rat [19]) was 8900 ng/mL and the concentration in plasma (Rat [20]) was 50400 ng/mL. The concentration in plasma (Rat [21]) was 1700 ng/mL.
`c1ccncc1` [Pyridine] showed a concentration in plasma (Rat [22]; 5 min) of 4220 ng/mL, a concentration in plasma (Rat [22]; 4 h) of 15500 ng/mL and a concentration in plasma (Rat [23]) of 20000 ng/mL. The concentration in plasma (Rat [24]) was 453 ng/mL and the concentration in plasma (Rat [25]) was 8970 ng/mL.
`CC(C)[C@]12CC(=O)[C@H](C)[C@H]1C2` [alpha-Thujone] was tested, and the concentration in plasma (Rat [26]) was 560 ng/mL, the concentration in plasma (Rat [27]) was 18.3 ng/mL and the concentration in plasma (Rat [28]) was 152 ng/mL. It also gave a concentration in plasma (Rat [29]) of 570 ng/mL and a concentration in brain (Rat [30]) of 878 ng/g.
In the case of `OCC(Cl)(Cl)Cl` [trichloroethanol], the concentration in blood (human; 0 h) is reported as 7540 ng/mL, the concentration in blood (human; 18 h) is reported as 3770 ng/mL and the concentration in blood (human; 24 h) is reported as 7410 ng/mL. The concentration in blood (human; 42 h) was 2960 ng/mL, the concentration in blood (human; 48 h) was 6640 ng/mL and the concentration in blood (human; 66 h) was 2540 ng/mL. For the same molecule, the concentration in blood (human; 72 h) was 6900 ng/mL, the concentration in blood (human; 90 h) was 3410 ng/mL and the concentration in blood (human; 96 h) was 6090 ng/mL. For the same molecule, the concentration in blood (human; -6 h, during exposure) was 222 ng/mL.
